Experimental data published in ChEMBL document CHEMBL2321718, “Antioxidant activities of thiosemicarbazones from substituted benzaldehydes and N-(tetra-O-acetyl-β-D-galactopyranosyl)thiosemicarbazide” (Eur J Med Chem, 2013).

Assays:
Type in all cases: functional
Rattus norvegicus [1] = experiment: (§1) Antioxidant activity against CCl4-induced oxidative hepatic injury Wistar albino rat model assessed as effect on liver cytosolic catalase activity per mg protein at 100 mg/kg, ip for 7 consecutive days prior to CCL4 challenge measured 24 hrs post CCl4 challenge (reference value: 218.25 +/-11.43 U/mg protein); conditions: route intraperitoneal
Rattus norvegicus [2] = experiment: as §1, with “GSH-Px” for “catalase”, “0.27 +/-0.01” for “218.25 +/-11.43”; conditions: route intraperitoneal
Rattus norvegicus [3] = experiment: as §1, with “SOD” for “catalase”, “5.42 +/-0.29” for “218.25 +/-11.43”; conditions: route intraperitoneal
Method in brief: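 Wistar albino rats (100–150 g), 7 per group, dosed i.p. at 100 mg/kg/day for 7 days. Then CCl4 in olive oil (1:1) i.p. at 0.6 mL/kg. Liver taken 24 h later, homogenized in 1.15% KCl-10 mM phosphate/EDTA pH 7.4, cytosol obtained by sequential centrifugation. SOD read as the rate of cytochrome C reduction at 550 nm over 5 min (xanthine/xanthine oxidase, KCN, deoxycholate). Units/mg Lowry protein.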

[4] = test system: Radical scavenging activity; experiment: Antioxidant activity assessed as DPPH radical scavenging activity at 300 uM after 30 mins by spectrophotometry
Method in brief: (§2)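 Wistar-independent cell-free assay: 5 µl sample in 96% ethanol (solutions 0.5, 1.0, 2.0, 4.0, 8.0, 12.0 mM before mixing) added to 195 µl DPPH in 96% ethanol (solution labelled […]). Incubated 30 min at 25 °C, then A518 read. %AA = (A_DPPH − A_sample)/(A_DPPH − A_ethanol)×100. Triplicates averaged. IC50 from linear regression of mean %AA against concentration. Resveratrol positive control.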

[5] = test system: Radical scavenging activity; experiment: Antioxidant activity assessed as DPPH radical scavenging activity at 200 uM after 30 mins by spectrophotometry; method in brief: as §2
[6] = test system: Radical scavenging activity; experiment: Antioxidant activity assessed as DPPH radical scavenging activity at 100 uM after 30 mins by spectrophotometry; method in brief: as §2
[7] = test system: Radical scavenging activity; experiment: Antioxidant activity assessed as DPPH radical scavenging activity at 50 uM after 30 mins by spectrophotometry; method in brief: as §2
[8] = test system: Radical scavenging activity; experiment: Antioxidant activity assessed as DPPH radical scavenging activity at 25 uM after 30 mins by spectrophotometry; method in brief: as §2
[9] = test system: Radical scavenging activity; experiment: Antioxidant activity assessed as DPPH radical scavenging activity at 12.5 uM after 30 mins by spectrophotometry; method in brief: as §2
[10] = test system: Radical scavenging activity; experiment: Antioxidant activity assessed as DPPH radical scavenging activity after 30 mins by spectrophotometry; method in brief: as §2

| Compound | Activity (Rattus norvegicus [1]) [U/mg] | Activity (Rattus norvegicus [2]) [U/mg] | Activity (Rattus norvegicus [3]) [U/mg] | Activity [4] [%] | Activity [5] [%] | Activity [6] [%] | Activity [7] [%] | Activity [8] [%] | Activity [9] [%] | IC50 [10] [µM] |
| --- | --- | --- | --- | --- | --- | --- | --- | --- | --- | --- |
| CC(=O)OC[C@H]1O[C@@H](NC(=S)N/N=C/c2ccc(C(C)C)cc2)[C@H](OC(C)=O)[C@@H](OC(C)=O)[C@H]1OC(C)=O | 391 | 1.01 | 9.92 | 24.5 | 18.1 | 15.1 | 9.65 | 5.32 | 2.17 | > 300 |
| CC(=O)OC[C@H]1O[C@@H](NC(=S)N/N=C/c2ccc(Br)cc2)[C@H](OC(C)=O)[C@@H](OC(C)=O)[C@H]1OC(C)=O | 389 | 0.98 | 9.95 | 44.3 | 35.4 | 23.5 | 17.5 | 9.04 | 5.38 | > 300 |
| Oc1ccc(/C=C/c2cc(O)cc(O)c2)cc1 [RESVERATROL] | 285 | 0.35 | 7.49 | 75.6 | 70.4 | 54 | 33.8 | 22.6 | 9.13 | 94 |
| COc1cccc(/C=N/NC(=S)N[C@@H]2O[C@H](COC(C)=O)[C@H](OC(C)=O)[C@H](OC(C)=O)[C@H]2OC(C)=O)c1 | 362 | 0.71 | 8.89 | 55.1 | 34 | 27.2 | 15.6 | 11.5 | 7.34 | 276 |
| CC(=O)OC[C@H]1O[C@@H](NC(=S)N/N=C/c2ccc([N+](=O)[O-])cc2)[C@H](OC(C)=O)[C@@H](OC(C)=O)[C@H]1OC(C)=O | 352 | 0.71 | 8.79 | 64.5 | 53.3 | 29.1 | 18.5 | 11.3 | 6.11 | 210 |
| CC(=O)OC[C@H]1O[C@@H](NC(=S)N/N=C/c2ccc(O)cc2)[C@H](OC(C)=O)[C@@H](OC(C)=O)[C@H]1OC(C)=O | 332 | 0.51 | 8.24 | 75.1 | 68.7 | 49.2 | 33.3 | 22.6 | 11.4 | 108 |
| CC(=O)OC[C@H]1O[C@@H](NC(=S)N/N=C/c2cccc([N+](=O)[O-])c2)[C@H](OC(C)=O)[C@@H](OC(C)=O)[C@H]1OC(C)=O | 361 | 0.73 | 9.01 | 51.2 | 38.3 | 26.3 | 19.6 | 13.7 | 7.05 | 283 |
| CCOc1cc(/C=N/NC(=S)N[C@@H]2O[C@H](COC(C)=O)[C@H](OC(C)=O)[C@H](OC(C)=O)[C@H]2OC(C)=O)ccc1O | 284 | 0.69 | 6.45 | 69.2 | 68.3 | 59.4 | 45.4 | 30.2 | 14.2 | 71 |
| CC(=O)OC[C@H]1O[C@@H](NC(=S)N/N=C/c2ccc(F)cc2)[C@H](OC(C)=O)[C@@H](OC(C)=O)[C@H]1OC(C)=O | 351 | 0.69 | 8.6 | 67.2 | 55.6 | 34.3 | 17.1 | 13.3 | 8.51 | 197 |
| CC(=O)OC[C@H]1O[C@@H](NC(=S)N/N=C/c2ccc(Cl)cc2)[C@H](OC(C)=O)[C@@H](OC(C)=O)[C@H]1OC(C)=O | 358 | 0.7 | 8.91 | 55.4 | 38.4 | 19.8 | 17.6 | 10.1 | 7.15 | 270 |
| CC(=O)OC[C@H]1O[C@@H](NC(=S)N/N=C/c2ccc(C)cc2)[C@H](OC(C)=O)[C@@H](OC(C)=O)[C@H]1OC(C)=O | 354 | 0.72 | 8.82 | 65 | 53.3 | 32.8 | 18.1 | 12.8 | 7.21 | 206 |
| COc1cc(/C=N/NC(=S)N[C@@H]2O[C@H](COC(C)=O)[C@H](OC(C)=O)[C@H](OC(C)=O)[C@H]2OC(C)=O)ccc1O | 290 | 0.37 | 6.57 | 74 | 71.2 | 60.3 | 45.6 | 27.1 | 9.45 | 75 |
| COc1ccc(/C=N/NC(=S)N[C@@H]2O[C@H](COC(C)=O)[C@H](OC(C)=O)[C@H](OC(C)=O)[C@H]2OC(C)=O)cc1O | 352 | 0.59 | 8.76 | 69.6 | 56.8 | 40.1 | 28.2 | 17.4 | 8.16 | 182 |
| CC(=O)OC[C@H]1O[C@@H](NC(=S)N/N=C/c2ccc(N(C)C)cc2)[C@H](OC(C)=O)[C@@H](OC(C)=O)[C@H]1OC(C)=O | 295 | 0.71 | 5.81 | 78.5 | 74.5 | 68.2 | 48.9 | 30.9 | 14.3 | 56 |
